Experimental data: ChEMBL document CHEMBL4251624, “Synthesis of podophyllotoxin linked β-carboline congeners as potential anticancer agents and DNA topoisomerase II inhibitors” (Eur J Med Chem, 2018)
The source made the active and inactive calls. The rule behind the calls is not given here.

Key:
A549 = assay: Cytotoxicity against human A549 cells after 48 hrs by MTT assay; format: functional, cell-based; conditions: A549, 48 h
In short: (§1)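 MTT assay. Cells seeded at 1×10^4 per well in DMEM or MEM with 10% FBS and grown 24 h at 37 °C under CO2. Compounds added for 48 h, then MTT (5 mg/mL stock) for 4 h. Formazan dissolved in DMSO and read at 570 nm. IC50 is the average of three independent experiments.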

HT-29 = assay: Cytotoxicity against human HT-29 cells after 48 hrs by MTT assay; format: functional, cell-based; conditions: HT-29, 48 h; in short: as §1
MDA-MB-231 = assay: Cytotoxicity against human MDA-MB-231 cells after 48 hrs by MTT assay; format: functional, cell-based; conditions: MDA-MB-231, 48 h; in short: as §1
HEK293 = assay: Cytotoxicity against HEK293 cells after 48 hrs by MTT assay; format: cell-based; conditions: Homo sapiens, HEK293, 48 h; in short: as §1
DU-145 [1] = assay: Cytotoxicity against human DU145 cells after 48 hrs by MTT assay; format: functional, cell-based; conditions: DU-145, 48 h; in short: as §1
HeLa = assay: Cytotoxicity against human HeLa cells after 48 hrs by MTT assay; format: functional, cell-based; in short: as §1
DU-145 [2] = assay: Cell cycle arrest in human DU145 cells assessed as accumulation at sub-G1 phase at 1 uM after 48 hrs by propidium iodide staining based flow cytometry (reference value: 1.49%); format: functional
Calf thymus DNA [3] = assay: Binding affinity to calf thymus DNA assessed as hypochromicity of positive CD band at 10 to 20 uM by CD spectroscopic method relative to control; format: nucleic-acid assay; conditions: Bos taurus
In short: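 CD spectra of 10 μM CT-DNA in 100 mM Tris-HCl pH 7.0, alone and with 10.0 or 20 μM compound (1:1 and 1:2 DNA:complex). Recorded 200–350 nm in a 1 mm path cuvette and averaged over 3 scans.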

Homo sapiens = species: Homo sapiens; assay: Inhibition of topoisomerase-2 (unknown origin) assessed as reduction in ATP-dependent decatenation of kinetoplast DNA at 10 uM after 30 mins by ethidium bromide staining based UV trans-illumination assay
In short: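 kDNA decatenation, 20 μl reactions: 120 mM KCl, 50 mM Tris-HCl pH 8, 10 mM MgCl2, 0.5 mM DTT, 0.5 mM ATP, BSA, 200–300 ng kDNA, topo II 5 units. Incubated 37 °C for 30 min, stopped with SDS/proteinase K for 10 min at 37 °C. Products run on 1% agarose at 100 V and visualized by ethidium bromide under UV.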

DU-145 [4] = assay: Induction of DNA damage in human DU145 cells at 10 uM after 24 hrs using propidium iodide stain by electrophoresis based fluorescence microscopic method; format: functional, cell-based
In short: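 DU-145 cells treated at 10 μM for 24 h; about 25,000 cells embedded in agarose on slides. Electrophoresis 20 min at 40 V in 0.5% TBE pH 8. Propidium iodide stain 30 min; fluorescence imaging at 20x.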

Calf thymus DNA [5] = assay: Binding affinity to calf thymus DNA by UV-Visible spectroscopic method; format: nucleic-acid assay; conditions: Bos taurus
In short: (§2)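 UV-visible absorption titration at 25 °C in […] cuvettes. Compound held at 25.0 μM (1 ml, 1 cm path), titrated with 5 μl additions of 25.0 μM CT-DNA in 100 mM Tris-HCl pH 7.0 until absorbance saturated. Spectra recorded 200–400 nm, using freshly prepared stocks.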

DU-145 [6] = assay: Cell cycle arrest in human DU145 cells assessed as accumulation at S-phase at 1 uM after 48 hrs by propidium iodide staining based flow cytometry (reference value: 24.99%); format: functional
DU-145 [7] = assay: Cell cycle arrest in human DU145 cells assessed as accumulation at G0/G1 phase at 1 uM after 48 hrs by propidium iodide staining based flow cytometry (reference value: 51.28%); format: functional
Calf thymus DNA [8] = assay: Binding affinity to calf thymus DNA assessed as hypochromic effect at 10 uM by fluorescence spectroscopic method; format: nucleic-acid assay; conditions: Bos taurus
In short: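 Fluorescence titration at 25 °C in an acid-washed 1 cm quartz cuvette. Compound held constant at 10 μM and titrated with CT-DNA in equal steps (multiples of 0.5 μM), with a spectrum after each addition. Excitation 230 nm, emission recorded up to 600 nm.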

DU-145 [9] = assay: Cell cycle arrest in human DU145 cells assessed as accumulation at G2/Mphase at 1 uM after 48 hrs by propidium iodide staining based flow cytometry (reference value: 21.71%); format: functional
Calf thymus DNA [10] = assay: Binding affinity to calf thymus DNA assessed as hyperchromic effect […] by UV-Visible spectroscopic method; format: nucleic-acid assay; conditions: Bos taurus; in short: as §2

| Structure (SMILES) | IC50 (A549) | IC50 (HT-29) | IC50 (MDA-MB-231) | IC50 (HEK293) | IC50 (DU-145 [1]) | IC50 (HeLa) | Activity (DU-145 [2]) | Activity (Calf thymus DNA [3]) | inhibition (Homo sapiens) | Activity (DU-145 [4]) | Kb (Calf thymus DNA [5]) | Activity (DU-145 [6]) | Activity (DU-145 [7]) | Activity (Calf thymus DNA [8]) | Activity (DU-145 [9]) | Activity (Calf thymus DNA [10]) |
| --- | --- | --- | --- | --- | --- | --- | --- | --- | --- | --- | --- | --- | --- | --- | --- | --- |
| COc1cc([C@@H]2c3cc4c(cc3[C@@H](NC(=O)c3cc5c([nH]c6ccccc65)c(-c5cccc(Cl)c5)n3)[C@H]3COC(=O)[C@H]23)OCO4)cc(OC)c1OC | 3.16 µM | 5.26 µM | 3.29 µM | 131 µM | 2.41 µM | 6.09 µM |  |  |  |  |  |  |  |  |  |  |
| COc1cc([C@@H]2c3cc4c(cc3[C@@H](NC(=O)c3cc5c([nH]c6ccccc65)c(-c5cccc(F)c5)n3)[C@H]3COC(=O)[C@H]23)OCO4)cc(OC)c1OC | 36.4 µM | 55.7 µM | 80.4 µM | 104 µM | 48.4 µM | 26.5 µM |  |  |  |  |  |  |  |  |  |  |
| COc1cc([C@@H]2c3cc4c(cc3[C@@H](NC(=O)c3cc5c([nH]c6ccccc65)c(-c5ccc(F)cc5)n3)[C@H]3COC(=O)[C@H]23)OCO4)cc(OC)c1OC | 10.2 µM | 11.5 µM | 10.7 µM | 109 µM | 5.07 µM | 15.5 µM |  |  |  |  |  |  |  |  |  |  |
| COc1ccc(-c2nc(C(=O)N[C@@H]3c4cc5c(cc4[C@@H](c4cc(OC)c(OC)c(OC)c4)[C@H]4C(=O)OC[C@@H]43)OCO5)cc3c2[nH]c2ccccc23)cc1 | 29.4 µM | 35.6 µM | 34 µM | 65 µM | 16.8 µM | 21.9 µM |  |  |  |  |  |  |  |  |  |  |
| COc1cc([C@@H]2c3cc4c(cc3[C@@H](NC(=O)c3cc5c([nH]c6ccccc65)c(-c5ccc(C(F)(F)F)cc5)n3)[C@H]3COC(=O)[C@H]23)OCO4)cc(OC)c1OC | 34.1 µM | 46.5 µM | 75.9 µM | 63 µM | 24.8 µM | 32.1 µM |  |  |  |  |  |  |  |  |  |  |
| COc1cc(-c2nc(C(=O)N[C@@H]3c4cc5c(cc4[C@@H](c4cc(OC)c(OC)c(OC)c4)[C@H]4C(=O)OC[C@@H]43)OCO5)cc3c2[nH]c2ccccc23)cc(OC)c1OC | 104 µM | 86.5 µM | 58.8 µM | 168 µM | 40.3 µM | 72.9 µM |  |  |  |  |  |  |  |  |  |  |
| COc1cc([C@@H]2c3cc4c(cc3[C@H](O)[C@H]3COC(=O)[C@H]23)OCO4)cc(OC)c1OC [PODOFILOX] |  | 2.99 µM | 9.76 µM |  | 3.11 µM | 3.04 µM |  |  |  |  |  |  |  |  |  |  |
| COc1cc([C@@H]2c3cc4c(cc3[C@@H](NC(=O)c3cc5c([nH]c6ccccc65)c(-c5ccccc5)n3)[C@H]3COC(=O)[C@H]23)OCO4)cc(OC)c1OC | 2 µM | 6.87 µM | 2.6 µM | 75 µM | 1.68 µM | 5.26 µM |  |  |  |  |  |  |  |  |  |  |
| COc1cc([C@@H]2c3cc4c(cc3[C@@H](NC(=O)c3cc5c([nH]c6ccccc65)c(-c5ccc(F)c(F)c5)n3)[C@H]3COC(=O)[C@H]23)OCO4)cc(OC)c1OC | 2.24 µM | 3.53 µM | 2.9 µM | 106 µM | 1.14 µM | 3.72 µM | 10.9% | Active | Active | Active | 1 ×10⁴ /M | 39.65% | 18.41% | Active | 28.08% | Active |
| COc1cc([C@@H]2c3cc4c(cc3[C@@H](NC(=O)c3cc5c([nH]c6ccccc65)c(-c5cccnc5)n3)[C@H]3COC(=O)[C@H]23)OCO4)cc(OC)c1OC | 2.55 µM | 6.36 µM | 3.05 µM | 84.3 µM | 1.98 µM | 4.72 µM |  |  |  |  |  |  |  |  |  |  |
| COc1cc([C@@H]2c3cc4c(cc3[C@@H](NC(=O)c3cc5c([nH]c6ccccc65)c(-c5ccc(Cl)cc5)n3)[C@H]3COC(=O)[C@H]23)OCO4)cc(OC)c1OC | 3.98 µM | 5.77 µM | 3.87 µM | 58.9 µM | 2.65 µM | 6.61 µM |  |  |  |  |  |  |  |  |  |  |
| COc1cc([C@@H]2c3cc4c(cc3[C@@H](NC(=O)c3cc5c([nH]c6ccccc65)c(-c5ccc(C)cc5)n3)[C@H]3COC(=O)[C@H]23)OCO4)cc(OC)c1OC | 16.8 µM | 20 µM | 16.4 µM | 59.4 µM | 8.74 µM | 9.77 µM |  |  |  |  |  |  |  |  |  |  |
| COc1cccc2c1C(=O)c1c(O)c3c(c(O)c1C2=O)C[C@@](O)(C(=O)CO)C[C@@H]3O[C@H]1C[C@H](N)[C@H](O)[C@H](C)O1 [DOXORUBICIN] | 1.68 µM | 1.41 µM | 1.32 µM |  | 1.86 µM |  |  |  |  |  |  |  |  |  |  |  |
| COc1cc([C@@H]2c3cc4c(cc3[C@@H](NC(=O)c3cc5c([nH]c6ccccc65)c(-c5cccc(Oc6ccccc6)c5)n3)[C@H]3COC(=O)[C@H]23)OCO4)cc(OC)c1OC | 5.19 µM | 10.3 µM | 7.52 µM | 102 µM | 3.17 µM | 11.2 µM |  |  |  |  |  |  |  |  |  |  |
| COc1ccc(-c2nc(C(=O)N[C@@H]3c4cc5c(cc4[C@@H](c4cc(OC)c(OC)c(OC)c4)[C@H]4C(=O)OC[C@@H]43)OCO5)cc3c2[nH]c2ccccc23)cc1OC | 12.7 µM | 14.3 µM | 15.5 µM | 89.8 µM | 9.16 µM | 13.4 µM |  |  |  |  |  |  |  |  |  |  |
| COc1ccc(OC)c(-c2nc(C(=O)N[C@@H]3c4cc5c(cc4[C@@H](c4cc(OC)c(OC)c(OC)c4)[C@H]4C(=O)OC[C@@H]43)OCO5)cc3c2[nH]c2ccccc23)c1 | 1.87 µM | 2.68 µM | 2.64 µM | 103 µM | 1.07 µM | 2.92 µM | 10.79% | Active | Active | Active | 1 ×10⁴ /M | 41.44% | 18.69% | Active | 29.16% | Active |
| COc1cc([C@@H]2c3cc4c(cc3[C@@H](NC(=O)c3cc5c([nH]c6ccccc65)c(-c5cccc6ccccc56)n3)[C@H]3COC(=O)[C@H]23)OCO4)cc(OC)c1OC | 56.9 µM | 23 µM | 27.9 µM | 77.3 µM | 22 µM | 33 µM |  |  |  |  |  |  |  |  |  |  |
| COc1cc([C@@H]2c3cc4c(cc3[C@@H](NC(=O)c3cc5c([nH]c6ccccc65)c(-c5ccc6c(c5)OCO6)n3)[C@H]3COC(=O)[C@H]23)OCO4)cc(OC)c1OC | 21.8 µM | 30.6 µM | 34.3 µM | 70.6 µM | 14.5 µM | 15.3 µM |  |  |  |  |  |  |  |  |  |  |
| COc1ccccc1-c1nc(C(=O)N[C@@H]2c3cc4c(cc3[C@@H](c3cc(OC)c(OC)c(OC)c3)[C@H]3C(=O)OC[C@@H]32)OCO4)cc2c1[nH]c1ccccc12 | 1.94 µM | 4.3 µM | 2.69 µM | 107 µM | 1.41 µM | 4.12 µM |  |  |  |  |  |  |  |  |  |  |
